Screening data as filed in PubChem BioAssay.
TbHK1 inh = blocks Trypanosoma brucei hexokinase 1 activity. actives 0.11% (n = 220,000). inhibition, % at 10 µM. AID 1430. recombinant TbHK1, G6PDH-coupled NADH A340;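 active means inhibition of 50% or more in the single-dose primary screen; inactive means inhibition below 50%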
HKDC1 inhibitor = inhibitors of human hexokinase HKDC1 | Q2TB90 | recombinant HKDC1, G6PDH/diaphorase resazurin coupled fluorescence | inhibition, % at 20 µM | actives 0.16% (n = 340,000) | AID 493160;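 active means inhibition above about 35% when tested at 20 µM, limit read from the data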;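 further: plate controls were DMSO wells with enzyme for no effect and DMSO wells lacking enzyme for full effect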
Target sequence (Q2TB90 whole entry, looked up): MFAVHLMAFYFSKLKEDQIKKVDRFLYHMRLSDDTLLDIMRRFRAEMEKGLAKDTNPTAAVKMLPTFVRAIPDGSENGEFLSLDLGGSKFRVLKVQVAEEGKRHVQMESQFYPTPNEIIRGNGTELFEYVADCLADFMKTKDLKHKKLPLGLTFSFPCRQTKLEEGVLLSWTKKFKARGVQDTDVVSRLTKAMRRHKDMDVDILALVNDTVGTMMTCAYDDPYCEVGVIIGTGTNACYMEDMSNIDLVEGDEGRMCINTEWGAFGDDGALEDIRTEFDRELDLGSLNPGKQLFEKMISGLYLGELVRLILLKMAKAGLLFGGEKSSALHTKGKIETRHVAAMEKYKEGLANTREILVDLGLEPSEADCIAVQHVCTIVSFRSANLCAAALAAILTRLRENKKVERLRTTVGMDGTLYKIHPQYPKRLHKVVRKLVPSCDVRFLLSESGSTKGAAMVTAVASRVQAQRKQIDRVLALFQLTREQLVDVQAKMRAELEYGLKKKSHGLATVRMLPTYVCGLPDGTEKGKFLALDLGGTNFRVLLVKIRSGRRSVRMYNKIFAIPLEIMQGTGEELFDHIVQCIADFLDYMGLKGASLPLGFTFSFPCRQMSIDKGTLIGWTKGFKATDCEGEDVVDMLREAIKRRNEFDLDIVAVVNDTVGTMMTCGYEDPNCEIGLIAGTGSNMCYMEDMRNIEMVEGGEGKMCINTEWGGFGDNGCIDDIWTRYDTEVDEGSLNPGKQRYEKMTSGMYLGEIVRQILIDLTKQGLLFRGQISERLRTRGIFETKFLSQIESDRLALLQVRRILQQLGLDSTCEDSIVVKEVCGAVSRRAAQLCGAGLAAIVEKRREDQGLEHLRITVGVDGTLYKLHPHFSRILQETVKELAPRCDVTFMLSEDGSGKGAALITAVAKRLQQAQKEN
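test system = in-house recombinant HK5 (HKDC1) enzyme | amount = HKDC1 at 5 µg/mL | control set = DMSO-enzyme wells negative, buffer-substituted wells positive | compound = one dose of 20 µM, 1% DMSO | schedule = reaction time 90 min, room temperature, protected from light | technique = resorufin fluorescence at 613 nm | reagent = glucose with 1 mM ATP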
EP2 mod = modulators of human EP2 prostaglandin E2 receptor | actives 0.83% (n = 260,000) | EP2-expressing cells, cAMP HTRF FRET, PGE2 co-stimulation | P43116 | induction, % at 25 µM;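 active means compounds whose cAMP rise, as percent of the full-agonist control response, exceeds 60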;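 further: rat C6 glioma line stably carrying human EP2 under a CMV promoter; the protocol text gives 20 µM as final concentration; 100% = response of wells given 1 µM PGE2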
PGE2 EP2 inh = inhibitors of human EP2 prostaglandin E2 receptor; P43116; C6 glioma cells expressing human EP2, cAMP TR-FRET; cells stimulated with saturating PGE2; inhibition, % at 25 µM; actives 0.52% (n = 260,000);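 active means percent inhibition above 40 after rounding to a whole number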;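 further: rat C6 glioma host cells with rolipram phosphodiesterase inhibitor present; the protocol text gives 20 µM as final concentration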
PfGluPho inh = PfG6PD (Plasmodium falciparum) enzyme inhibition | PfGluPho enzyme, NADPH resazurin-diaphorase fluorescence | inhibition, % at 20 µM | actives 0.78% (n = 350,000);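 active means inhibition reaching at least a set limit at 20 µM in the primary screen, cut at about 59% in these data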;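 further: 0% = DMSO wells with substrate and 100% = DMSO wells lacking glucose-6-phosphate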
PHOSPHO1 inh = blocks human PHOSPHO1 phosphatase activity | Q8TCT1 | recombinant PHOSPHO1, absorbance phosphatase assay | inhibition, % at 13.3 µM | actives 1.1% (n = 290,000) | AID 1565; in the data active means inhibition above about 60%
G6PDH ctr = counter-screen for TbHK1 inhibitors: Leuconostoc G6PDH inhibition | inhibition, % at 10 µM | AID 2516 | purified G6PDH, NADH absorbance, 1 h | actives 7% (n = 210) | shares compounds with TbHK1 inh;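 active means at least 50% inhibition in the glucose-6-phosphate dehydrogenase coupled counterscreen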
TbHK1 confirm = confirmation of Trypanosoma brucei hexokinase 1 inhibitors. shares compounds with TbHK1 inh. recombinant TbHK1, G6PDH-coupled NADH A340 absorbance. inhibition, % at 10 µM. actives 10% (n = 210);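 active means inhibition of at least 50% in both of the two screening runs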;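 further: 0% and 100% set by the maximum and minimum signal control wells on each plate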
Active calls of the source: *; ? = inconclusive; · = no result given; + = active, no number. Hits are enriched below; roughly 2.5% of the tested compounds scored in any of these assays.

SMILES	TbHK1 inh	HKDC1 inhibitor	EP2 mod	PGE2 EP2 inh	PfGluPho inh	PHOSPHO1 inh	G6PDH ctr	TbHK1 confirm
CC(C)c1[nH]nc2c1C(c1cccnc1)C(C#N)=C(N)O2 (stereo not given)	51.9*	-12.5	14.9	8.3	3.0	-12.3	-10.8	3.8
COc1cc(OC)cc(C(=O)NNC(=O)c2ccc3c(c2)OCCO3)c1	·	1.0	·	·	10.2	·	·	·
CCOC(=O)C1CCN(C(c2cc3cccc(C)c3[nH]c2=O)c2nnnn2C2CCCC2)CC1 (stereo not given)	·	·	-31.4	10.6	·	·	·	·
OCC1N=C(c2ccccn2)OC1c1ccccc1 (stereo not given)	56.3*	4.1	20.4	7.7	1.4	5.7	0.5	-0.3
CC(=O)Nc1cccc(NC(=O)CSc2nc(C3CC3)nc3sc4c(c23)CCC(C)C4)c1 (stereo not given)	·	·	10.2	10.8	·	·	·	·
O=c1c(O)cccc2cc(O)c(O)c(O)c12	69.7*	30.6	-2.9	6.6	-4.5	-5.9	-8.4	?
CCOc1ccc(-c2nnc(NC(=O)CC)s2)cc1	·	·	30.1	11.0	·	·	·	·
COc1cc(CCC(=O)OCC(N)=O)cc(OC)c1OC	55.6*	-0.7	7.0	4.3	-14.5	39.7	-6.1	-5.0
O=C1CSC(c2ccccn2)N1c1ccccc1 (stereo not given)	60.9*	-9.1	-11.1	4.8	-13.5	-6.4	-0.2	1.5
COC(=O)c1c(NC(=O)c2ccccc2C(=O)O)sc2c1CCCC2	·	·	·	·	-31.1	·	·	·
Cn1c2ccccc2n2c(=O)n(CC(=O)N3CCCC4CCCCC43)nc12 (stereo not given)	·	·	-24.4	5.7	·	·	·	·
CC(=NNC(=S)N(Cc1ccccn1)Cc1ccccn1)c1cnccn1	·	-38.4	·	·	19.5	·	·	·
O=C1OC2(CCCC2)OC(=O)C1=Cc1ccc(-c2cccc(C(=O)O)c2)o1	·	·	-76.2	32.2	·	·	·	·
CCCn1c(SCC(=O)Nc2c(C)cc(C)cc2C)nnc1-c1ccncc1	·	·	-11.0	5.8	·	·	·	·
C=CCNC(=O)CC1C(=O)NCCN1Cc1ccc(-c2ccccc2)cc1 (stereo not given)	-3.9	-9.2	-6.7	6.6	11.6	41.1	·	·
Cc1ccc(N=Nc2ccc(O)c3ncccc23)cc1	81.1*	-27.9	-10.6	4.9	-26.3	20.7	-19.7	0.5
CSc1nc2n(n1)C(c1cc(Br)ccc1F)C(C(=O)N(C)C)=C(C)N2 (stereo not given)	63.1*	-10.6	23.6	10.4	2.5	37.9	-6.5	-6.7
COc1ccc(C(O)CN2CCC3(CC2)CC(O)c2cc(OC)ccc2O3)cc1 (stereo not given)	·	·	-31.9	6.5	·	·	·	·
CCn1c(=O)n(CC(=O)Nc2ccccc2-c2ccccc2)c2cccnc21	·	·	-34.5	0.8	·	·	·	·
O=C(O)COc1ccccc1C(Nc1ccccn1)c1cc(Cl)c2cccnc2c1O (stereo not given)	76.3*	-10.2	28.6	4.7	-26.2	21.1	-41.5	28.0
COc1ccc(CC(=O)OC(C)CN2CCCC2)cc1 (stereo not given)	55.5*	-6.6	7.7	10.2	-10.8	23.2	0.3	-3.2
CCCCCC(C(=O)O)C(C)CC(=O)NC1CCCCC1 (stereo not given)	63.1*	-2.4	-1.0	12.4	-1.7	9.9	-19.9	-6.7
O=C(NC(=S)NNS(=O)(=O)c1ccccc1)c1ccccc1[N+](=O)[O-]	65.2*	-29.6	26.7	9.6	14.2	1.7	-22.1	-0.6
Cc1ccc(CNC(=O)C2CNc3cc(C)ccc3O2)cc1 (stereo not given)	57.6*	-5.6	-25.1	8.9	7.1	16.9	-6.6	16.3
O=C(CSc1n[nH]c(-c2ccccc2O)n1)N1CCCc2ccccc21	63.9*	-3.5	-2.7	7.7	-7.8	26.2	-4.4	-1.5
SMILES	TbHK1 inh	HKDC1 inhibitor	EP2 mod	PGE2 EP2 inh	PfGluPho inh	PHOSPHO1 inh	G6PDH ctr	TbHK1 confirm
COc1cc(OC)cc(C(=O)NC2CCN(CC(=O)Nc3cccc4ccccc34)CC2)c1	52.9*	-6.0	-58.5	14.0	-9.7	1.1	-39.1	-8.4
Fc1cccc(NC(=S)NCc2ccccn2)c1	52.4*	-7.0	-23.3	10.2	-12.6	-9.3	3.5	0.5
CN(CCO)C(=O)CCC(=O)Nc1ccc(S(N)(=O)=O)cc1	59.6*	-6.8	-3.2	6.3	-12.3	-8.7	-0.8	5.8
O=C(O)CCn1nnc(-c2cccs2)n1	53.7*	8.0	4.0	2.2	-17.6	29.8	-2.8	0.9
O=C(c1nccs1)C1CCN(C(=O)Cc2n[nH]c(=O)c3ccccc23)CC1	·	·	-21.8	·	·	·	·	·
CN(C)S(=O)(=O)c1cccc(NC(=S)NN=C(Cc2ccccc2)Cc2ccccc2)c1	51.4*	-22.3	3.8	8.0	13.1	18.2	12.5	-4.1
Cc1ccccc1C(=O)/C(C#N)=N/Nc1c(C)n(C)n(-c2ccccc2)c1=O	53.4*	8.6	31.2	10.2	-35.0	11.6	-81.1	-61.9
COc1cccc(NC(=O)CSc2nnc(-c3ccc(S(=O)(=O)N4CCOCC4)cc3)o2)c1	·	·	-6.9	8.7	·	·	·	·
COc1ccc(N2CCN(C(=O)CN(c3ccccc3Br)S(C)(=O)=O)CC2)cc1	·	·	-11.7	8.7	·	·	·	·
CCc1c(C)sc2ncn(C3CCN(C(=O)c4ccn[nH]4)CC3)c(=O)c12	·	·	-52.2	8.4	·	·	·	·
O=C(Cc1ccsc1)N1C2CCC1CC(c1ccc(F)cc1)C2 (stereo not given)	·	·	18.6	·	·	·	·	·
CCN(CC)c1ccc2cc(-c3nc4ccccc4[nH]3)c(=O)oc2c1	68.3*	7.0	-0.6	9.2	21.0	7.0	110.9*	83.9*
COc1cc2cc(C(c3nnnn3C3CCCC3)N3CCc4ccccc4C3)c(=O)[nH]c2cc1OC (stereo not given)	·	·	-40.3	21.4	·	·	·	·
CCc1cc2c(C)cc(C)cc2nc1SCC(=O)NC(C)(C)C	·	·	46.3	8.0	·	·	·	·
N#Cc1ccc(-c2csc(NC3=NCCCCC3)n2)cc1	6.7	1.7	-47.9	6.6	6.6	9.8	·	·
Cc1cc(C(=O)NNS(=O)(=O)c2ccc(C(C)(C)C)cc2)nn1C(C)(C)C	52.4*	4.6	26.3	9.4	10.5	20.3	-6.4	3.5
CCS(=O)(=O)c1ccc(O)c(NC(=O)Nc2ccccc2)c1	50.4*	-6.8	-4.5	8.3	-15.1	50.0	-3.3	1.5
Cc1cc2nc3ccc(=[N+](C)C)cc-3sc2cc1N	65.9*	46.9*	-413.4	+	101.9*	3.1	126.0*	76.7*
CN(C)S(=O)(=O)N1CCC(Cn2nc(-c3ccccc3)ccc2=O)CC1	·	·	-60.3	8.6	·	·	·	·
COc1ccc(CNc2n[nH]c3nc(C)cc(C)c23)cc1Cn1nc(C)cc1C	·	·	-45.4	10.6	·	·	·	·
COc1cccc(CNC(=O)c2ccc3nc[nH]c3c2)c1	66.8*	3.0	-4.1	12.9	-18.0	39.3	-0.5	-0.9
Cc1ccc2c(c1)nnn2C1CCN(CC(=O)NC2CCCCC2)CC1	·	·	-48.1	12.6	·	·	·	·
